Assay [1] relates to Radical scavenging activity. Description: Antioxidant activity assessed as DPPH radical scavenging activity at equimolar amount of compound. The format is functional. In outline: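 Test compound and DPPH mixed at equal concentrations (each […] as printed) in acetone–PBS 1:1 v/v. DPPH reduction followed spectrophotometrically at 516 nm. Reciprocal DPPH concentration plotted against time; second-order rate constant taken from slope, mean of n = 3–6.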
Background: Loss of DPPH colour is used to gauge radical scavenging.

The nature of assay [2]: Inhibition of AAPH-induced lipid peroxidation in bovine brain phospholipid liposome. It is filed as functional, tissue-based, Bos taurus. The procedure, abridged:
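Bovine brain phospholipid liposomes (1 mg/mL final) in 30 mM KH2PO4-KOH buffer, pH 7.4, with 10 mM AAPH and test compound at variable concentrations (acetone vehicle). Incubated 1 h at 37 °C with shaking. BHT, HCl and TBA then added; TBA-reactive material extracted into butanol and read at 532 nm against an MDA standard.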

Assay [3] has as its system PMNL. Description: Inhibition of LTB4 biosynthesis in A-23187-stimulated bovine PMNL cells. Conditions: Bos taurus. It is filed as functional, cell-based. The procedure, abridged:
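Bovine PMNL (10^7 cells/mL) preincubated with compound 15 min at 37 °C, then stimulated with Ca-ionophore. LTB4 and 5-HETE released after 10 min quantified by reversed-phase HPLC. Inhibition = (1 − test/control) × 100, test n = 3, control n = 6–8. IC50 interpolated from log concentration–response plot using ≥4 concentrations spanning 50%.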

Assay [4] in a line: Prooxidant activity assessed as hydroxyl radical formation at 75 uM measured as malondialdehyde per mmol of deoxyribose by deoxyribose assay. It is filed as functional. The procedure, abridged:
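Final mixture: 2 mM 2-deoxy-D-ribose, 0.1 mM FeCl3, 30 mM KH2PO4-KOH pH 7.4, 75 μM compound, acetonitrile vehicle controls; 2 h at 37 °C with shaking. TCA and TBA added, heated 100 °C 15 min, butanol-extracted, A532 read. Calibrated against MDA from tetraethoxypropane; reported as μmol MDA/mmol deoxyribose, n = 3.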

The source of these data is ChEMBL document CHEMBL1141857, “Lichen metabolites. 1. Inhibitory action against leukotriene B4 biosynthesis by a non-redox mechanism” (J Nat Prod, 1999).

Molecules are shown by their SMILES.

With `COC(=O)c1c(C)cc(OC(=O)c2c(C)cc(O)c(C=O)c2O)c(C)c1O` [ATRANORIN], the Activity amounted to 11.5 M⁻¹ s⁻¹ in assay [1] and 0 µmol in assay [4]. The concentration for half-maximal inhibition (IC50) (commonly the concentration at which inhibition is half-maximal) in assay [2] is > 200 µM; in assay [3] it was 6 µM.

As for `O=C1c2c(O)cccc2Cc2cccc(O)c21` [ANTHRALIN], the Activity in assay [1] is 24.2 M⁻¹ s⁻¹. Further, the IC50 in assay [2] is 79 µM.

Turning to `COC(=O)c1c(C)cc(O)c(C)c1O` [ATRARIC ACID], the Activity came out at 5.95 M⁻¹ s⁻¹ in assay [1] and 1.43 µmol in assay [4]. Moreover, the IC50 was > 200 µM in assay [2] and > 60 µM in assay [3].

As for `Cc1cc(OC(=O)c2c(C)cc(OC(=O)c3c(C)cc(O)cc3O)cc2O)cc(O)c1C(=O)O` [GYROPHORIC ACID], the Activity is 3.63 M⁻¹ s⁻¹ in assay [1] and 0.12 µmol in assay [4]. The half-maximal inhibitory concentration (IC50) in assay [2] was > 200 µM; in assay [3], > 60 µM.

As for `CCOC(=O)c1c(C)cc(O)c(C=O)c1O` [ETHYL HEMATOMMATE], the Activity in assay [1] stood at 12.2 M⁻¹ s⁻¹; in assay [4], 0.3 µmol. The IC50 in assay [2] is > 200 µM; in assay [3], 40 µM.

Consider `COc1cc(C)c(C(=O)Oc2cc(C)c(C(=O)O)c(O)c2C)c(OC)c1C` [DIFFRACTAIC ACID], for which the Activity in assay [1] was < 1 M⁻¹ s⁻¹; in assay [4] it was 0.12 µmol. Also, the IC50 in assay [2] was > 200 µM; in assay [3] it was 8 µM.

For the compound `CC(=O)C1=C(O)C=C2Oc3c(C(C)=O)c(O)c(C)c(O)c3[C@@]2(C)C1=O` [(+)-USNIC ACID], the Activity in assay [1] was < 1 M⁻¹ s⁻¹; in assay [4], 1.47 µmol. Besides, the results for the IC50 in assay [2] and in assay [3] were > 200 µM and 42 µM, respectively.

In the case of `C=C1C(=O)O[C@@H](CCCCCCCCCCCCC)[C@@H]1C(=O)O` [PROTOLICHESTERINIC ACID], the Activity is < 1 M⁻¹ s⁻¹ in assay [1] and 0.08 µmol in assay [4]. For the same compound, the IC50 in assay [2] was > 200 µM; in assay [3], 9 µM.

`CC(Cc1ccc(O)c(O)c1)C(C)Cc1ccc(O)c(O)c1` (centres undefined) [NORDIHYDROGUAIARETIC ACID]: the Activity in assay [1] is > 100 M⁻¹ s⁻¹; in assay [4] it was 0.23 µmol. The half-maximal inhibitory concentration (IC50) in assay [2] stood at 2 µM; in assay [3] it was 0.4 µM.
